≈ marks a conversion by molar mass, not a printed value. One block for each compound: values may come before it.
How the values were obtained:
Type in all cases: functional
Pseudomonas aeruginosa [1] = test: Antimicrobial activity against metallo-beta-lactamase-negative Pseudomonas aeruginosa isolate PA460
Pseudomonas aeruginosa [2] = test: Antimicrobial activity against Pseudomonas aeruginosa isolate PA469 expressing VIM-2 beta-lactamase
Pseudomonas aeruginosa [3] = test: Antimicrobial activity against metallo-beta-lactamase-negative Pseudomonas aeruginosa isolate PA479
Pseudomonas aeruginosa [4] = test: Antimicrobial activity against Pseudomonas aeruginosa isolate PA481 expressing VIM-2 beta-lactamase
Pseudomonas aeruginosa [5] = test: Antimicrobial activity against Pseudomonas aeruginosa isolate PA475 expressing VIM-2 beta-lactamase
Pseudomonas aeruginosa [6] = test: Antimicrobial activity against metallo-beta-lactamase-negative Pseudomonas aeruginosa isolate PA483
Pseudomonas aeruginosa [7] = test: Antimicrobial activity against Pseudomonas aeruginosa isolate PA477 expressing VIM-2 beta-lactamase
Pseudomonas aeruginosa [8] = test: Antimicrobial activity against Pseudomonas aeruginosa isolate PA510 expressing VIM-2 beta-lactamase
Pseudomonas aeruginosa [9] = test: Antimicrobial activity against Pseudomonas aeruginosa isolate PA462 expressing VIM-2 beta-lactamase
Pseudomonas aeruginosa [10] = test: Antimicrobial activity against Pseudomonas aeruginosa isolate PA465 expressing VIM-2 beta-lactamase
Pseudomonas aeruginosa [11] = test: Antimicrobial activity against Pseudomonas aeruginosa isolate PA500 expressing VIM-1 beta-lactamase
Pseudomonas aeruginosa [12] = test: Antimicrobial activity against Pseudomonas aeruginosa isolate PA399 expressing VIM-2 beta-lactamase
Pseudomonas aeruginosa [13] = test: Antimicrobial activity against metallo-beta-lactamase-negative Pseudomonas aeruginosa isolate PA509
Pseudomonas aeruginosa [14] = test: Antimicrobial activity against metallo-beta-lactamase-negative Pseudomonas aeruginosa isolate PA459
How it was run: (§1)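 MBL-negative clinical P. aeruginosa isolates with reduced imipenem susceptibility, collected at the study hospital, some from cystic fibrosis patients. Species identity was confirmed by automated Gram-negative identification card. MIC was read in μg/ml.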

Pseudomonas aeruginosa [15] = test: Antimicrobial activity against metallo-beta-lactamase-negative Pseudomonas aeruginosa isolate PA494
Pseudomonas aeruginosa [16] = test: Antimicrobial activity against metallo-beta-lactamase-negative Pseudomonas aeruginosa isolate PA507; how it was run: as §1
Pseudomonas aeruginosa [17] = test: Antimicrobial activity against metallo-beta-lactamase-negative Pseudomonas aeruginosa isolate PA758 isolated from patient with cystic fibrosis; how it was run: as §1
Pseudomonas aeruginosa [18] = test: Antimicrobial activity against metallo-beta-lactamase-negative Pseudomonas aeruginosa isolate PA364; how it was run: as §1
Pseudomonas aeruginosa [19] = test: Antimicrobial activity against Pseudomonas aeruginosa PA386 expressing IMP-13 beta-lactamase
How it was run: (§2)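 Well-characterized MBL-producing control strains from earlier studies: nine P. aeruginosa and one A. baumannii. MIC was read in μg/ml and used to set screening breakpoints for MBL producers.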

Pseudomonas aeruginosa [20] = test: Antimicrobial activity against metallo-beta-lactamase-negative Pseudomonas aeruginosa isolate PA361; how it was run: as §1
Pseudomonas aeruginosa [21] = test: Antimicrobial activity against metallo-beta-lactamase-negative Pseudomonas aeruginosa isolate PA340; how it was run: as §1
Pseudomonas aeruginosa [22] = test: Antimicrobial activity against metallo-beta-lactamase-negative Pseudomonas aeruginosa isolate PA395; how it was run: as §1
Pseudomonas aeruginosa [23] = test: Antimicrobial activity against metallo-beta-lactamase-negative Pseudomonas aeruginosa isolate PA352; how it was run: as §1
Pseudomonas aeruginosa [24] = test: Antimicrobial activity against metallo-beta-lactamase-negative Pseudomonas aeruginosa isolate PA377; how it was run: as §1
Pseudomonas aeruginosa [25] = test: Antimicrobial activity against metallo-beta-lactamase-negative Pseudomonas aeruginosa isolate PA380; how it was run: as §1
Pseudomonas aeruginosa [26] = test: Antimicrobial activity against Pseudomonas aeruginosa PA554 expressing GIM-1 beta-lactamase; how it was run: as §2
Pseudomonas aeruginosa [27] = test: Antimicrobial activity against Pseudomonas aeruginosa PA431 expressing IMP-1 beta-lactamase; how it was run: as §2
Pseudomonas aeruginosa [28] = test: Antimicrobial activity against metallo-beta-lactamase-negative Pseudomonas aeruginosa isolate PA376
Pseudomonas aeruginosa [29] = test: Antimicrobial activity against metallo-beta-lactamase-negative Pseudomonas aeruginosa isolate PA368; how it was run: as §1
Pseudomonas aeruginosa [30] = test: Antimicrobial activity against metallo-beta-lactamase-negative Pseudomonas aeruginosa isolate PA370; how it was run: as §1
Pseudomonas aeruginosa [31] = test: Antimicrobial activity against metallo-beta-lactamase-negative Pseudomonas aeruginosa isolate PA342; how it was run: as §1
Pseudomonas aeruginosa [32] = test: Antimicrobial activity against metallo-beta-lactamase-negative Pseudomonas aeruginosa isolate PA349; how it was run: as §1
Pseudomonas aeruginosa [33] = test: Antimicrobial activity against metallo-beta-lactamase-negative Pseudomonas aeruginosa isolate PA360; how it was run: as §1
Pseudomonas aeruginosa [34] = test: Antimicrobial activity against Pseudomonas aeruginosa PA399 expressing VIM-2 beta-lactamase; how it was run: as §2
Pseudomonas aeruginosa [35] = test: Antimicrobial activity against Pseudomonas aeruginosa PA553 expressing SPM-1 beta-lactamase; how it was run: as §2
Pseudomonas aeruginosa [36] = test: Antimicrobial activity against Pseudomonas aeruginosa PA373 expressing VIM-2 beta-lactamase; how it was run: as §2
Pseudomonas aeruginosa [37] = test: Antimicrobial activity against metallo-beta-lactamase-negative Pseudomonas aeruginosa isolate PA339; how it was run: as §1
Pseudomonas aeruginosa [38] = test: Antimicrobial activity against metallo-beta-lactamase-negative Pseudomonas aeruginosa isolate PA734 isolated from patient with cystic fibrosis; how it was run: as §1
Pseudomonas aeruginosa [39] = test: Antimicrobial activity against metallo-beta-lactamase-negative Pseudomonas aeruginosa isolate PA355; how it was run: as §1
Pseudomonas aeruginosa [40] = test: Antimicrobial activity against metallo-beta-lactamase-negative Pseudomonas aeruginosa isolate PA382; how it was run: as §1
Pseudomonas aeruginosa [41] = test: Antimicrobial activity against Pseudomonas aeruginosa PA552 expressing IMP-1 beta-lactamase; how it was run: as §2
Pseudomonas aeruginosa [42] = test: Antimicrobial activity against metallo-beta-lactamase-negative Pseudomonas aeruginosa isolate PA362; how it was run: as §1
Pseudomonas aeruginosa [43] = test: Antimicrobial activity against Pseudomonas aeruginosa PA430 expressing VIM-4 beta-lactamase; how it was run: as §2
Pseudomonas aeruginosa [44] = test: Antimicrobial activity against metallo-beta-lactamase-negative Pseudomonas aeruginosa isolate PA350; how it was run: as §1
Pseudomonas aeruginosa [45] = test: Antimicrobial activity against metallo-beta-lactamase-negative Pseudomonas aeruginosa isolate PA341; how it was run: as §1
Pseudomonas aeruginosa [46] = test: Antimicrobial activity against Pseudomonas aeruginosa PA550 expressing VIM-1 beta-lactamase; how it was run: as §2
Acinetobacter baumannii = test: Antimicrobial activity against Acinetobacter baumannii AB551 expressing SIM-1 beta-lactamase; how it was run: as §2
Pseudomonas aeruginosa [47] = test: Antimicrobial activity against metallo-beta-lactamase-negative Pseudomonas aeruginosa isolate PA381; how it was run: as §1
Pseudomonas aeruginosa [48] = test: Antimicrobial activity against metallo-beta-lactamase-negative Pseudomonas aeruginosa isolate PA736 isolated from patient with cystic fibrosis; how it was run: as §1
Pseudomonas aeruginosa [49] = test: Antimicrobial activity against metallo-beta-lactamase-negative Pseudomonas aeruginosa isolate PA356; how it was run: as §1
Pseudomonas aeruginosa [50] = test: Antimicrobial activity against metallo-beta-lactamase-negative Pseudomonas aeruginosa isolate PA774 isolated from patient with cystic fibrosis; how it was run: as §1
Pseudomonas aeruginosa [51] = test: Antimicrobial activity against metallo-beta-lactamase-negative Pseudomonas aeruginosa isolate PA346; how it was run: as §1

MIC (Pseudomonas aeruginosa [1]): 1 µg/mL
MIC (Pseudomonas aeruginosa [2]): 1 µg/mL
MIC (Pseudomonas aeruginosa [3]): 1 µg/mL
MIC (Pseudomonas aeruginosa [4]): 1 µg/mL
MIC (Pseudomonas aeruginosa [5]): 1 µg/mL
MIC (Pseudomonas aeruginosa [6]): 1 µg/mL
MIC (Pseudomonas aeruginosa [7]): 1 µg/mL
MIC (Pseudomonas aeruginosa [8]): 1 µg/mL
MIC (Pseudomonas aeruginosa [9]): 1 µg/mL
MIC (Pseudomonas aeruginosa [10]): 2 µg/mL
MIC (Pseudomonas aeruginosa [11]): 1 µg/mL
MIC (Pseudomonas aeruginosa [12]): 1 µg/mL
MIC (Pseudomonas aeruginosa [13]): 2 µg/mL
MIC (Pseudomonas aeruginosa [14]): 1 µg/mL
MIC (Pseudomonas aeruginosa [15]): 1 µg/mL
MIC (Pseudomonas aeruginosa [16]): 1 µg/mL
Compound: COLISTIN

Compound: CC(C)(O/N=C(\C(=O)N[C@@H]1C(=O)N2C(C(=O)[O-])=C(C[n+]3ccccc3)CS[C@H]12)c1csc(N)n1)C(=O)O [CEFTAZIDIME]
MIC (Pseudomonas aeruginosa [17]): 4 µg/mL (≈ 7.32 µM)
MIC (Pseudomonas aeruginosa [18]): 4 µg/mL (≈ 7.32 µM)
MIC (Pseudomonas aeruginosa [19]): ≥ 64 µg/mL
MIC (Pseudomonas aeruginosa [20]): ≥ 64 µg/mL
MIC (Pseudomonas aeruginosa [1]): 32 µg/mL (≈ 58.5 µM)
MIC (Pseudomonas aeruginosa [2]): ≥ 64 µg/mL
MIC (Pseudomonas aeruginosa [3]): ≥ 64 µg/mL
MIC (Pseudomonas aeruginosa [21]): 4 µg/mL (≈ 7.32 µM)
MIC (Pseudomonas aeruginosa [22]): ≥ 64 µg/mL
MIC (Pseudomonas aeruginosa [23]): 4 µg/mL (≈ 7.32 µM)
MIC (Pseudomonas aeruginosa [24]): 8 µg/mL (≈ 14.6 µM)
MIC (Pseudomonas aeruginosa [25]): 4 µg/mL (≈ 7.32 µM)
MIC (Pseudomonas aeruginosa [4]): ≥ 64 µg/mL
MIC (Pseudomonas aeruginosa [26]): ≥ 64 µg/mL
MIC (Pseudomonas aeruginosa [5]): ≥ 64 µg/mL
MIC (Pseudomonas aeruginosa [27]): ≥ 64 µg/mL
MIC (Pseudomonas aeruginosa [6]): ≥ 64 µg/mL
MIC (Pseudomonas aeruginosa [7]): ≥ 64 µg/mL
MIC (Pseudomonas aeruginosa [28]): 16 µg/mL (≈ 29.3 µM)
MIC (Pseudomonas aeruginosa [29]): 4 µg/mL (≈ 7.32 µM)
MIC (Pseudomonas aeruginosa [30]): 8 µg/mL (≈ 14.6 µM)
MIC (Pseudomonas aeruginosa [31]): 4 µg/mL (≈ 7.32 µM)
MIC (Pseudomonas aeruginosa [32]): 8 µg/mL (≈ 14.6 µM)
MIC (Pseudomonas aeruginosa [8]): ≥ 64 µg/mL
MIC (Pseudomonas aeruginosa [33]): 16 µg/mL (≈ 29.3 µM)
MIC (Pseudomonas aeruginosa [34]): ≥ 64 µg/mL
MIC (Pseudomonas aeruginosa [35]): ≥ 64 µg/mL
MIC (Pseudomonas aeruginosa [9]): ≥ 64 µg/mL
MIC (Pseudomonas aeruginosa [36]): ≥ 64 µg/mL
MIC (Pseudomonas aeruginosa [37]): 8 µg/mL (≈ 14.6 µM)
MIC (Pseudomonas aeruginosa [10]): ≥ 64 µg/mL
MIC (Pseudomonas aeruginosa [38]): 4 µg/mL (≈ 7.32 µM)
MIC (Pseudomonas aeruginosa [39]): 4 µg/mL (≈ 7.32 µM)
MIC (Pseudomonas aeruginosa [11]): ≥ 64 µg/mL
MIC (Pseudomonas aeruginosa [40]): 4 µg/mL (≈ 7.32 µM)
MIC (Pseudomonas aeruginosa [41]): ≥ 64 µg/mL
MIC (Pseudomonas aeruginosa [42]): 32 µg/mL (≈ 58.5 µM)
MIC (Pseudomonas aeruginosa [43]): ≥ 64 µg/mL
MIC (Pseudomonas aeruginosa [12]): ≥ 64 µg/mL
MIC (Pseudomonas aeruginosa [44]): 4 µg/mL (≈ 7.32 µM)
MIC (Pseudomonas aeruginosa [13]): 32 µg/mL (≈ 58.5 µM)
MIC (Pseudomonas aeruginosa [14]): 32 µg/mL (≈ 58.5 µM)
MIC (Pseudomonas aeruginosa [45]): ≥ 64 µg/mL
MIC (Pseudomonas aeruginosa [46]): ≥ 64 µg/mL
MIC (Pseudomonas aeruginosa [15]): 32 µg/mL (≈ 58.5 µM)
MIC (Acinetobacter baumannii): ≥ 64 µg/mL
MIC (Pseudomonas aeruginosa [47]): 4 µg/mL (≈ 7.32 µM)
MIC (Pseudomonas aeruginosa [16]): 32 µg/mL (≈ 58.5 µM)
MIC (Pseudomonas aeruginosa [48]): ≥ 64 µg/mL
MIC (Pseudomonas aeruginosa [49]): 4 µg/mL (≈ 7.32 µM)
MIC (Pseudomonas aeruginosa [50]): ≥ 64 µg/mL
MIC (Pseudomonas aeruginosa [51]): 4 µg/mL (≈ 7.32 µM)

MIC (Pseudomonas aeruginosa [1]): ≥ 4 µg/mL
MIC (Pseudomonas aeruginosa [2]): ≥ 4 µg/mL
MIC (Pseudomonas aeruginosa [3]): ≥ 4 µg/mL
MIC (Pseudomonas aeruginosa [4]): ≥ 4 µg/mL
MIC (Pseudomonas aeruginosa [5]): ≥ 4 µg/mL
MIC (Pseudomonas aeruginosa [7]): ≥ 4 µg/mL
MIC (Pseudomonas aeruginosa [8]): ≥ 4 µg/mL
MIC (Pseudomonas aeruginosa [9]): ≥ 4 µg/mL
MIC (Pseudomonas aeruginosa [10]): ≥ 4 µg/mL
MIC (Pseudomonas aeruginosa [11]): ≥ 4 µg/mL
MIC (Pseudomonas aeruginosa [12]): ≥ 4 µg/mL
MIC (Pseudomonas aeruginosa [13]): ≥ 4 µg/mL
MIC (Pseudomonas aeruginosa [15]): ≥ 4 µg/mL
Compound: O=C(O)c1cn(C2CC2)c2cc(N3CCNCC3)c(F)cc2c1=O [CIPROFLOXACIN]
